Results taken from ChEMBL document CHEMBL2380276, “Synthesis and antiproliferative evaluation of piperazine-1-carbothiohydrazide derivatives of indolin-2-one” (Bioorg Med Chem Lett, 2013).
pIC50: −log10 of the molar value.

Columns and labels:
Format in all cases: functional, cell-based
[1] = system: HCT-116; experiment: Cytotoxicity against human HCT116 cells assessed as growth inhibition after 72 hrs by MTT assay; details: HCT-116, 72 h
Outline: (§1)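 MTT proliferation assay; cells exposed 72 h, first screened at 100 μM with ≥50% inhibition versus vehicle-treated cells counted active; active compounds then tested at various concentrations to derive IC50 (concentration giving 50% proliferation inhibition). Sunitinib positive control. Means ± SD of three separate experiments.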

[2] = system: MCF7; experiment: Cytotoxicity against human MCF7 cells assessed as growth inhibition after 72 hrs by MTT assay; details: MCF7, 72 h; outline: as §1
[3] = system: A549; experiment: Cytotoxicity against human A549 cells assessed as growth inhibition after 72 hrs by MTT assay; details: A549, 72 h; outline: as §1

Structure (SMILES) | pIC50 [1] | pIC50 [2] | pIC50 [3]
O=C1Nc2c(Br)cc(Br)cc2/C1=N/NC(=S)N1CCN(c2ccccc2)CC1 | 5.20 | 4.94 | 5.21
Cc1ccc(NC(=S)N/N=C2\C(=O)Nc3ccc(Cl)cc32)c(C)c1 | < 4.00 | < 4.00 | < 4.00
O=C1Nc2ccc(Cl)cc2/C1=N/NC(=S)N1CCN(c2ccc(F)cc2F)CC1 | 5.23 | 4.70 | 4.94
O=C1Nc2ccc(Cl)cc2/C1=N/NC(=S)N1CCN(c2ccccc2[N+](=O)[O-])CC1 | 5.34 | 5.13 | 5.25
O=C1Nc2ccc(Cl)cc2/C1=N/NC(=S)N1CCN(c2ccc(Cl)cc2)CC1 | 5.27 | 4.88 | 5.09
O=C1Nc2cc(Cl)ccc2/C1=N/NC(=S)N1CCN(c2ccccc2)CC1 | 4.75 | 4.64 | 4.56
O=C1Nc2ccc(Br)cc2/C1=N/NC(=S)N1CCN(c2ccccc2)CC1 | 4.98 | 4.69 | 4.91
O=C1Nc2ccc(Cl)cc2/C1=N/NC(=S)N1CCN(c2ccccc2Cl)CC1 | 5.31 | 4.93 | 5.10
O=C1Nc2ccccc2/C1=N/NC(=S)Nc1ccccc1 | < 4.00 | < 4.00 | < 4.00
O=C1Nc2ccc(Cl)cc2/C1=N/NC(=S)N1CCN(c2ccc(F)cc2)CC1 | 5.20 | 4.91 | 5.05
COc1ccc2c(c1)/C(=N/NC(=S)N1CCN(c3ccccc3)CC1)C(=O)N2 | 5.02 | 4.84 | 5.12
COc1ccc(N2CCN(C(=S)N/N=C3\C(=O)Nc4ccc(Cl)cc43)CC2)cc1 | 5.11 | 4.86 | 5.11
O=C1Nc2ccc(Cl)cc2/C1=N/NC(=S)N1CCN(c2ccccc2F)CC1 | 5.08 | 4.82 | 4.98
O=C1Nc2ccc([N+](=O)[O-])cc2/C1=N/NC(=S)N1CCN(c2ccccc2)CC1 | 4.82 | 4.63 | 4.75
CCN(CC)CCNC(=O)c1c(C)[nH]c(/C=C2\C(=O)Nc3ccc(F)cc32)c1C [SUNITINIB] | 5.33 | 5.20 | 5.61
O=C1Nc2ccc(Cl)cc2/C1=N/NC(=S)N1CCN(c2ccc([N+](=O)[O-])cc2)CC1 | 4.92 | 4.68 | 4.93
O=C1Nc2ccccc2/C1=N/NC(=S)N1CCN(c2ccccc2)CC1 | 4.95 | 4.60 | 4.73
O=C1Nc2ccc(F)cc2/C1=N/NC(=S)N1CCN(c2ccccc2)CC1 | 4.91 | 4.61 | 4.68
O=C1Nc2ccc(Cl)cc2/C1=N/NC(=S)Nc1ccccc1 | 4.51 | 4.46 | 4.48
Cc1ccc(N2CCN(C(=S)N/N=C3\C(=O)Nc4ccc(Cl)cc43)CC2)c(C)c1 | 5.14 | 4.97 | 5.44
O=C1Nc2ccc(Cl)cc2/C1=N/NC(=S)N1CCN(c2ccccc2)CC1 | 5.46 | 4.98 | 5.13
O=C1Nc2ccc(Cl)cc2/C1=N/NC(=S)N1CCN(c2ccc(Cl)c(Cl)c2)CC1 | 5.24 | 4.97 | 5.10
Cc1ccc2c(c1)/C(=N/NC(=S)N1CCN(c3ccccc3)CC1)C(=O)N2 | 5.02 | 4.83 | 5.01
Cc1ccc(N2CCN(C(=S)N/N=C3\C(=O)Nc4ccc(Cl)cc43)CC2)cc1 | 5.19 | 4.77 | 4.99
O=C1Nc2cc(Br)ccc2/C1=N/NC(=S)N1CCN(c2ccccc2)CC1 | 4.84 | 4.71 | 4.80
O=C1Nc2cccc(Cl)c2/C1=N/NC(=S)N1CCN(c2ccccc2)CC1 | 4.38 | 4.28 | 4.25
Cc1ccccc1N1CCN(C(=S)N/N=C2\C(=O)Nc3ccc(Cl)cc32)CC1 | 5.31 | 4.96 | 5.19
O=C1Nc2cccc(Br)c2/C1=N/NC(=S)N1CCN(c2ccccc2)CC1 | 4.47 | 4.39 | 4.27
